Measurements as given in publication PMC8419023 (Structure (London, England : 1993), 2021).
Substitutions are numbered along the chain they refer to. Names and notes keep the numbering of the source.

Legend:
CDK2-cyclin A = CDK2-cyclin A (Homo sapiens, UniProt P20248+P24941); assay: GST pull down, CDK2-cyclin A; format: binding; settings: 25 mM HEPES pH 7.5, 150 mM NaCl, 1 mM DTT, 0.01% NP-40; 1 h, 4°C; SDS-PAGE; three experiments; Figure 1B
Outline: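 Bacterially expressed proteins: CDK2 (1–298) as a GST fusion, cyclin A (1–432 or 173–432) as a 6XHis fusion. […] Incubated 1 h at 4 °C with mild agitation, washed three times in binding buffer, and bound material analysed by SDS-PAGE; repeated 2–3 times.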

[1] = tested on: CDK2-cyclin A (Surface 2, hydrophobic patch); assay: Fluorescence polarization displacement of FITC-p27^27−36 from CDK2-cyclin A; format: binding, human

B1: Skp2^Δ1−88: Skp2 lacking the first 88 residues (protein)
chain 1: RENFPGVSWDSLPDELLLGIFSCLCLPELLKVSGVCKRWYRLASDESLWQTLDLTGKNLHPDVTGRLLSQGVIAFRCPRSFMDQPLAEHFSPFRVQHMDLSNSVIEVSTLHGILSQCSKLQNLSLEGLRLSDPIVNTLAKNSNLVRLNLSGCSGFSEFALQTLLSSCSRLDELNLSWCFDFTEKHVQVAVAHVSETITQLNLSGYRKNLQKSDLSTLVRRCPNLVHLDLSDSVMLKNDCFQEFFQLNYLQHLSLSRCYDIIPETLLELGEIPTLKTLQVFGIVPDGTLQLLKEALPHLQINCSHFTTIARPTIGNKKNQEIWGIKCRLTLQKPSCL
chain 2: MPSIKLQSSDGEIFEVDVEIAKQSVTIKTMLEDLGMDPVPLPNVNAAILKKVIQWCTHHKDDPGSGGTDDIPVWDQEFLKVDQGTLFELILAANYLDIKGLLDVTCKTVANMIKGKTPEEIRKTFNIKNDFTEEEEAQVRKENQWCEEK
modifications: left off: GST, end not stated, kept | His6, end not stated, state not stated
CDK2-cyclin A
  pull down / binding of CDK2-cyclin A^173−432 with or without Cks1: could not bind CDK2-cyclin A in the absence of Cks1

B2: 4A mutant of Skp2^1−424: full-length Skp2 with L32A/L33A/S39A/L41A (Motif 1 mutant) (protein)
chain 1: MHRKHLQEIPDLSSNVATSFTWGWDSSKTSEAASGMGVAAAEKEEPDSENIPQELLSNLGHPESPPRKRLKSKGSDKDFVIVRRPKLNRENFPGVSWDSLPDELLLGIFSCLCLPELLKVSGVCKRWYRLASDESLWQTLDLTGKNLHPDVTGRLLSQGVIAFRCPRSFMDQPLAEHFSPFRVQHMDLSNSVIEVSTLHGILSQCSKLQNLSLEGLRLSDPIVNTLAKNSNLVRLNLSGCSGFSEFALQTLLSSCSRLDELNLSWCFDFTEKHVQVAVAHVSETITQLNLSGYRKNLQKSDLSTLVRRCPNLVHLDLSDSVMLKNDCFQEFFQLNYLQHLSLSRCYDIIPETLLELGEIPTLKTLQVFGIVPDGTLQLLKEALPHLQINCSHFTTIARPTIGNKKNQEIWGIKCRLTLQKPSCL
chain 2: B1 chain 2
modifications: left off: GST, end not stated, cleaved | His6, end not stated, cleaved
[1]; mutant versus wild-type Skp2^1−424, FITC-p27^27−36, Figure 4F
  loss of displacement effectiveness versus wild-type: 3 fold

B3: F79A/I81A/R83A: full length Skp2 (Skp1-Skp2^1−424) with Motif 2 mutation F79A/I81A/R83A (protein)
chain 1: B2 chain 1 with A32L, A33L, A39S, A41L, F79A, I81A, R83A
chain 2: B1 chain 2
modifications: left off: GST, end not stated, cleaved | His6, end not stated, cleaved
[1]; 25 nM FITC-p27^27−36, CDK2-cyclin A 6.25 μM, HEPES pH 7.5, 30 min, N=4, Figure 3E
  IC50: not determinable
[1]; CDK2-cyclin A 6.25 μM, N=4, Figure 3E
  displacement of FITC-p27^27−36 (in words): greatly compromised for this function
